# Compound activity as filed in PubChem.
# TRPC4 block: TRPC4 (mouse) channel inhibition. Q9QUQ5. HEK293 TRPC4beta/mu-opioid, DAMGO-evoked Fluo4 calcium flux; active compounds read low. B-score at 10 µM. 300,000 compounds, 0.39% hits. AID 2247;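 active = B-score over 3 SD under the library average, no early fluorescence shift, positive overall ratio signal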
#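 material = TRPC4beta/mu-opioid receptor HEK293 cell line | probe or stimulus = sequential submaximal and maximal DAMGO stimulation | compound dosing = one concentration per compound | measured by = Fluo4 Ca2+ flux fluorescence | evaluation = integrated fluorescence ratio relative to baseline, converted to per-well B score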
# TRPC6 inhibitor: inhibitors of mouse TRPC6 channel; Q61143; HEK293-TRPC6, membrane potential dye, ACh-evoked depolarization; active compounds read low; B-score at 10 µM; 310,000 compounds, 1.1% hits; AID 2553;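 active = B-score under library mean minus 3 SD, initial fluorescence not abnormally high, positive integrated signal ratio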;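 also: B-score derived from integrated fluorescence ratio over the kinetic read; more negative B-score means stronger inhibition of depolarization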
# Target sequence (Q61143 whole entry, looked up): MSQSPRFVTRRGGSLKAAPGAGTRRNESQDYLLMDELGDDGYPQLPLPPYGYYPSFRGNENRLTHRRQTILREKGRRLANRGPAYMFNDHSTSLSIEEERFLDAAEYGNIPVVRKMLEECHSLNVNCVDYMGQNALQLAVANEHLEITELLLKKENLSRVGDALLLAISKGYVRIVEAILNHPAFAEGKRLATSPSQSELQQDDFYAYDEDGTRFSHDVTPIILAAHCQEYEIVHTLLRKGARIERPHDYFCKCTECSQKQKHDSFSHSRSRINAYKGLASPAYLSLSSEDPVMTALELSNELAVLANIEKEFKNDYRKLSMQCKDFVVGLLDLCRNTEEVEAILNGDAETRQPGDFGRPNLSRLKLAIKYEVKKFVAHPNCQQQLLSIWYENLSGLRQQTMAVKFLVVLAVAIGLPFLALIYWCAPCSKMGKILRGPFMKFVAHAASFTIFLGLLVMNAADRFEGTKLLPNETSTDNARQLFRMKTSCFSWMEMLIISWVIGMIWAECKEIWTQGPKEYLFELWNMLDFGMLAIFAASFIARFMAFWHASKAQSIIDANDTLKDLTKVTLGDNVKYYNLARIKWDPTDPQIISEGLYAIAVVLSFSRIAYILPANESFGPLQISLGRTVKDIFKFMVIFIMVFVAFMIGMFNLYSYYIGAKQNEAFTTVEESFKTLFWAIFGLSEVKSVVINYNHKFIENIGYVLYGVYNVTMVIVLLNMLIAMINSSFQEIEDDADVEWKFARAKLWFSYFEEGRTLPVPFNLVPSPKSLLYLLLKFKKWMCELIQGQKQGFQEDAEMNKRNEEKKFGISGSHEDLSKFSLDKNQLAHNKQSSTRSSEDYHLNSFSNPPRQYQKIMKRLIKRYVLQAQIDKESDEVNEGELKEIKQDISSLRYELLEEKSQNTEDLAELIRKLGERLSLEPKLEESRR
# TRPC6 activator: activators of mouse TRPC6 channel; AID 2550; Q61143; HEK293-TRPC6 membrane potential dye fluorescence; active compounds read high; B-score at 10 µM; 310,000 compounds, 0.13% hits;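 active = B-score of the integrated fluorescence ratio above library mean plus 3 SD, and starting fluorescence ratio within library mean plus 5 SD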;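 also: higher score means more depolarization so channel activation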
# TRPC4 PAM: allosterically enhances the mouse TRPC4 cation channel | HEK293 TRPC4beta/mu-opioid, DAMGO EC20, Fluo-4 Ca2+ flux; active compounds read high | B-score at 10 µM | 310,000 compounds, 0.42% hits;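 active = B-score of calcium response area above 5 SD of library B-scores, with initial fluorescence ratio within 5 SD of library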;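 also: B-score of integrated fluorescence ratio over time as area under calcium response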
# TRPC4 act: opens the mouse TRPC4 cation channel; HEK293 TRPC4beta/mu-opioid, Fluo4 calcium fluorescence; active compounds read high; Q9QUQ5; B-score at 10 µM; 310,000 compounds, 0.49% hits;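 active = B-score above 5 SD of library B-scores, and initial fluorescence ratio not above library mean plus 5 SD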;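 also: positive B-score marks a calcium rise read as TRPC4 activation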
#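 Material: TRPC4beta and mu-opioid receptor HEK293 stable cells | Incubation: 45 min room-temperature Fluo4 loading, 110 s read | Detection: Kinetic Fluo4 calcium fluorescence | Measure: Integrated baseline-normalised fluorescence ratio, converted to per-well B score | Benchmarks: Low control buffer alone, high control maximal DAMGO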
# Active calls of the source: *; i = inactive. Compounds with a hit are over-represented: about 2.3% of the library has one in this group of screens.
SMILES,TRPC4 block,TRPC6 inhibitor,TRPC6 activator,TRPC4 PAM,TRPC4 act
CCOC(=O)C1CCN(c2nc3ccccc3nc2C(C#N)C(=O)OC(C)COC)CC1 (stereo unspecified),i,i,i,i,i
CC1CCCCN1S(=O)(=O)c1ccc(C(=O)Nc2sccc2C(N)=O)cc1 (stereo unspecified),i,i,i,11*,i
O=C(CCNC(=O)Cn1ccc2ccccc2c1=O)NCCN1CCN(c2cccc(Cl)c2)CC1,-6*,i,i,i,i
CN(C)CCCn1c(=O)n(CCc2ccccc2)c(=O)c2c3c(sc21)CCCCC3,i,i,i,22*,i
CCCCCc1cc(=O)oc2c(C(CCN3CCCC(C)C3)c3ccc(N(C)C)cc3)c(OC)cc(OC)c12 (stereo unspecified),i,i,i,i,i
CCOc1cc(N2CCOCC2)c(OCC)cc1NC(=O)CN1CCc2ccccc2C1,i,i,i,12*,i
Cc1cc(C)c(C)c(OCCCn2ccnc2)c1,i,i,i,i,i
COc1ccc(CCC(=O)NC2CCC(C)CC2)cc1 (stereo unspecified),i,i,i,i,i
COc1ccc(-c2noc(N3CCC(C(=O)NCCCN4CCCC(C)C4)CC3)n2)cc1 (stereo unspecified),i,i,i,10*,i
CN(C)CCCN(C(=O)c1ccc(Br)s1)c1nc2cc3c(cc2s1)OCO3,-7*,i,i,i,i
CNC[C@H](O)c1ccc(O)c(O)c1,i,i,i,i,i
COc1ccc(-c2nn(-c3ccccc3C)cc2CNCCc2cnc[nH]2)cc1F,i,i,i,i,i
COCCNC(=O)/C(C#N)=C/c1cc(C(C)C)c(OC)cc1C,i,i,i,17*,i
CCN(CC)C(=O)c1sc2nc(-c3ccccn3)[nH]c(=O)c2c1C,i,i,i,i,68*
Cc1nc(N2CCN(c3ccccn3)CC2)c2c(C)c(C(=O)N3CCN(c4ccc(F)cc4)CC3)sc2n1,-10*,i,i,i,i
CCCCC(CC)c1nnc(NC(=O)c2cccs2)s1 (stereo unspecified),-9*,i,i,i,i
CCC(C)c1ccc(NC(=O)NCCN2CCCCC2)cc1 (stereo unspecified),i,i,i,i,i
COc1ccc(/C=N/Nc2nc3ccccc3o2)cc1O,i,i,i,i,i
O=C(Cn1[nH]c(=O)c2ccccc2c1=O)OCC(=O)N1CCCc2ccccc21,i,i,i,i,i
Clc1ccccc1OCCCCn1ccnc1,i,i,i,i,i
Cc1ccc(-n2cc(CN3CCC(O)(c4ccccn4)CC3)c(-c3ccc(F)cc3)n2)cc1,i,i,i,i,77*
Cc1sc2ncnc(NC3CCN(Cc4ccccc4)CC3)c2c1C,i,i,i,i,193*
NCCC(=O)N1c2ccccc2Sc2ccccc21,i,i,i,i,i
CCOC(=O)C1(CCOc2ccccc2)CCN(CCCn2cccn2)CC1,i,i,i,i,i
CCOCCCNCc1cc(Br)ccc1OCc1ccccc1,-6*,i,i,i,i
SMILES,TRPC4 block,TRPC6 inhibitor,TRPC6 activator,TRPC4 PAM,TRPC4 act
N=c1c(C(=O)NC2CCCC2)cc2c(=O)n3ccccc3nc2n1CCCN1CCOCC1,i,i,i,i,i
CCOc1cc(/C=N/NC(=O)c2ccc(N(C)S(=O)(=O)c3ccccc3)cc2)ccc1OC,i,i,i,i,i
OCCN(CC#CCC(O)(c1ccccc1)C1CCCC1)CCO (stereo unspecified),i,i,i,i,i
CCOC(=O)/C(=C\c1ccc(Cl)cc1)c1nc2sc(C)c(C)c2c(=O)[nH]1,i,i,i,11*,i
O=C(COC(=O)c1cc(Cl)ccc1O)NCC1CCCO1 (stereo unspecified),i,i,i,i,i
COc1ccc(C(=O)CN2CCN(CCN3C(=O)c4cccc5cccc(c45)C3=O)CC2)cc1,i,i,i,15*,i
Cc1cccc(C(=O)NC(=S)NNC(=O)COc2ccc(Cl)cc2)c1,i,i,i,i,68*
CC(C)(C)c1ccc(C(=O)Nc2cccc(-n3cnnn3)c2)cc1,i,i,i,i,i
COc1ccc(CCN(C)CCCN2CC(c3ccccc3)CC2=O)cc1OC (stereo unspecified),i,i,i,i,i
COc1ccc(C(=O)c2no[n+]([O-])c2C(=O)c2ccc(OC)cc2)cc1,i,i,i,53*,i
O=C(O)c1cn(-c2ccc(F)cc2)c2cc(Cl)c(F)cc2c1=O,i,i,i,i,i
CC(C)Cn1c(N2CCN(CC(=O)Nc3ccc(Cl)cc3)CC2)nc2ccccc21,i,i,i,i,i
Cc1ccc(N2CCC(N3CCN(C)C(CCO)C3)CC2)cc1 (stereo unspecified),i,i,i,i,i
CCOC(=O)C(C)Sc1nnc(NC(=O)c2ccc3c(c2)OCO3)s1 (stereo unspecified),i,i,i,i,i
COc1cccc(C(CNC(=O)C(c2ccccc2)c2ccccc2)N(C)C)c1 (stereo unspecified),-6*,i,i,i,i
CCOc1ccc(-c2cccc(NS(=O)(=O)c3ccc([N+](=O)[O-])cc3)c2)nn1,i,i,i,i,i
CCCOc1ccc(C(=O)NNC(=S)NC(=O)c2ccccc2)cc1,i,i,i,i,167*
c1ccc2[nH]c(CCCCc3nc4ccccc4[nH]3)nc2c1,-6*,i,i,i,i
Cc1cccc(/C(N)=N/OC(=O)COc2ccc(Cl)cc2)c1,i,i,i,i,i
O=C(NCCCN1CCCC1=O)c1ccc(CNS(=O)(=O)c2ccc(F)cc2)cc1,i,i,i,37*,i
COc1cccc(NC(=O)c2ccc(NCCCN3CC(C)CC(C)C3)c([N+](=O)[O-])c2)c1 (stereo unspecified),i,i,i,14*,i
Cn1c(-c2ccc3c(c2)OCO3)cnc1NC(=O)CCC(=O)NCCc1ccccc1,i,i,i,i,i
O=C(COc1ccc([N+](=O)[O-])cc1)NCCC1=CCCCC1,i,i,i,i,i
COc1ccc(C(CNC(=O)c2cccc(Br)c2)N2CCCC2)cc1 (stereo unspecified),i,i,i,i,89*
CCc1ccc(NC(=S)NC(=O)CC(C)C)cc1,i,i,i,i,i
COc1ccc(-c2csc(N=C(N)N)n2)cc1,i,i,i,i,i
